Reference: publication PMC9989852 (Food and chemical toxicology : an international journal …, 2022)
Several values for one entry are separate records, joined by “and”; a condition that tells them apart may be missing. Equal entries are not always repeated.

Assays:
[1] = system: liver; test: Liver histopathology after 28-day dermal exposure; format: in vivo, B6C3F1 mice; conditions: 28 days, mice affected of 5
Procedure, shortened: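 Female B6C3F1 mice (5/group) received 25 μl/ear on the dorsal ear surfaces daily, with acetone as vehicle. Tissues were formalin-fixed about 24 h after the last dose: liver remainder, half spleen, right kidney and half ear pinna. Sections were paraffin-embedded, cut at 5 μm and stained with H&E. A veterinary pathologist read them per STP guideline and graded 1 (minimal) to 5 (severe) by extent.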

[2] = ref Russell et al., 2015, Xu et al., 2020; cited from earlier work
[3] = system: ear pinna; test: Skin; format: in vivo, B6C3F1 mice; conditions: dermal, 28 days
Procedure, shortened: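 Female B6C3F1 mice (5/group) received 25 μl/ear daily to the dorsal ears in acetone. About 24 h after the last dose, tissues went into RPMI: both auricular dLNs, half spleen and one ear pinna. Single-cell suspensions were acquired on an LSR II, with populations gated per supplemental strategy and FMO gating controls. Results are mean ± SE, n=5, by one-way ANOVA.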

[4] = pH of PFAS; format: physicochemical; conditions: PFAS (5%) in PBS, free acid form
[5] = system: B6C3F1 mice; test: Organ weights and body weight after 28-day dermal exposure; format: in vivo; conditions: 28 days
[6] = PFAS concentration in serum; format: in vivo, B6C3F1 mice; conditions: 1.25%–5%, dermal, 28 days
Procedure, shortened: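 Serum came by cardiac puncture about 24 h after the final daily ear dose (25 μl/ear, acetone vehicle; female B6C3F1 mice). Samples underwent solid-phase extraction and LC/MS/MS. Short-chain analytes were quantified as linear isomer only; the legacy comparator was quantified as linear plus branched. Data are mean ± SE of 4–5 mice, one-way ANOVA with Dunnett's vs vehicle.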

## O=C(O)C(F)(F)C(F)(F)C(F)(F)C(F)(F)C(F)(F)C(F)(F)F [PFHpA, Perfluoroheptanoic acid]
[1]; 1.25%
  Liver: Hypertrophy, centrilobular, hepatocyte, Mild (incidence): 0
  Liver: Hypertrophy, centrilobular, hepatocyte, Minimal (incidence): 3/5 and 3
[1]; 2.5%
  Liver: Hypertrophy, centrilobular, hepatocyte, Mild (incidence): 0
  Liver: Hypertrophy, centrilobular, hepatocyte, Minimal (incidence): 5/5 and 5
[1]; 5%
  Liver: Hypertrophy, centrilobular, hepatocyte, Mild (incidence): 3/5 and 3
  Liver: Hypertrophy, centrilobular, hepatocyte, Minimal (incidence): 2/5 and 2
[2]
  estimated half-life in humans: 62 to 70 days
[3]; 1.25%
  Ear CD4^+ cell number: 1.49 ± 0.38 × 10^3
  Ear CD4^+ frequency: 1.78 ± 0.19%
  Ear CD8^+ cell number: 0.79 ± 0.14 × 10^2
  Ear CD8^+ frequency: 0.11 ± 0.03%
  Ear CD45^+ cell number: 8.01 ± 1.58 × 10^4
  Ear CD45^+ frequency: 8.04 ± 1.11%
  Ear CD lib- F4/80+ DCs cell number: 5.44 ± 0.94 × 10^2
  Ear CDllb + F4/80+ DCs cell number: 4.52 ± 0.98 × 10^2
  Ear CDllb- F4/80+ DCs frequency: 0.70 ± 0.05%
  Ear CDllb- F4/80-DCs cell number: 1.12 ± 0.29 × 10^3
  Ear CDllb- F4/80-DCs frequency: 1.34 ± 0.16 %
  Ear Dendritic Cells cell number: 2.18 ± 0.47 × 10^3
  Ear Dendritic Cells frequency: 2.69 ± 0.15%
  Ear Eosinophils cell number: 1.41 ± 0.42 × 10^3
  Ear Eosinophils frequency: 1.60 ± 0.26%
  Ear NK cell number: 3.89 ± 0.91 × 10^2
  Ear NK frequency: 0.48 ± 0.04%
  Ear Neutrophils cell number: 1.59 ± 0.24 × 10^2
  Ear Neutrophils frequency: 0.21 ± 0.02%
  Ear Total Cellularity: 0.96 ± 0.08 × 10^6
[3]; 2.5%
  Ear CD8^+ cell number: 1.77 ± 0.27 × 10^2
  Ear CD8^+ frequency: 0.16 ± 0.01%
  Ear CD lib- F4/80+ DCs cell number: 7.95 ± 0.98 × 10^2
  Ear CDllb + F4/80+ DCs cell number: 13.00 ± 2.97 × 10^2
  Ear CDllb + F4/80+ DCs frequency: 1.13 ± 0.12 %
  Ear CDllb- F4/80+ DCs frequency: 0.75 ± 0.08 %
  Ear CDllb- F4/80-DCs cell number: 2.42 ± 0.45 × 10^3
  Ear Dendritic Cells frequency: 4.21 ± 0.26 %
  Ear Eosinophils cell number: 5.54 ± 1.71 × 10^3
  Ear Eosinophils frequency: 4.57 ± 0.96 %
  Ear NK cell number: 7.43 ± 1.69 × 10^2
  Ear NK frequency: 0.66 ± 0.08%
  Ear Neutrophils cell number: 2.48 ± 0.43 × 10^2
[3]; 5%
  Ear CD4^+ cell number: 6.06 ± 0.33 × 10^3
  Ear CD4^+ frequency: 4.18 ± 0.24 %
  Ear CD8^+ cell number: 2.81 ± 0.39 × 10^2
  Ear CD8^+ frequency: 0.20 ± 0.03 %
  Ear CD45^+ cell number: 14.60 ± 0.67 × 10^4
  Ear CD45^+ frequency: 12.38 ± 0.81%
  Ear CD lib- F4/80+ DCs cell number: 14.50 ± 0.97 × 10^2
  Ear CDllb + F4/80+ DCs cell number: 18.90 ± 1.84 × 10^2
  Ear CDllb + F4/80+ DCs frequency: 1.31 ± 0.14 %
  Ear CDllb- F4/80+ DCs frequency: 1.00 ± 0.07 %
  Ear CDllb- F4/80-DCs cell number: 3.38 ± 0.19 × 10^3
  Ear CDllb- F4/80-DCs frequency: 2.32 ± 0.03%
  Ear Dendritic Cells cell number: 7.25 ± 0.31 × 10^3
  Ear Dendritic Cells frequency: 4.99 ± 0.15 %
  Ear Eosinophils cell number: 6.45 ± 1.12 × 10^3
  Ear Eosinophils frequency: 4.36 ± 0.63 %
  Ear NK cell number: 7.96 ± 0.70 × 10^2
  Ear NK frequency: 0.56 ± 0.07%
  Ear Neutrophils cell number: 7.10 ± 1.15 × 10^2
  Ear Neutrophils frequency: 0.49 ± 0.07 %
  Ear Total Cellularity: 1.19 ± 0.08 × 10^6
[4]
  pH: 1.49
[5]; 1.25–5%
  body weight or overt signs of toxicity: no changes
[5]; 2.5%, not dose dependent
  thymus weights (% body weight): significantly increased
[5]; 5%
  Liver weight (% body weight), increase vs vehicle-treated mice: 18%
  kidney weights (% body weight): significantly increased
[6]
  PFAS serum concentration vs vehicle: significant increase
